Reference: the EternaBench riboswitch data

Tested on: MS2 coat protein
Assay: apparent Kd, MS2 coat protein; higher = weaker binding; RNA-MaP array; FMN 200 µM where present
In short: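 Each design was made on Illumina sequencing-chip clusters by stalled E. coli RNA polymerase and titrated with SNAP-549-labelled MS2 coat protein from 0.7 or 1.5 nM, doubling to 3 µM, in the absence and then the presence of constant ligand. The buffer was 100 mM Tris-HCl pH 7.5, 80 mM KCl, 4 mM MgCl2, BSA, DTT, yeast tRNA and Tween-20. The apparent Kd is the median of filtered per-cluster fits of binding curves, with green signal normalised to red-channel RNA signal and control-cluster median Fmax.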

[1] = designed as: OFF switch for flavin mononucleotide, no ligand
[2] = ligand present: flavin mononucleotide, designed as: OFF switch for flavin mononucleotide
[3] = designed as: ON switch for flavin mononucleotide, no ligand
[4] = ligand present: flavin mononucleotide, designed as: ON switch for flavin mononucleotide

Sequence | apparent Kd [1] | apparent Kd [2] | apparent Kd [3] | apparent Kd [4]
AACAUGCUUGGGUAACCUGGCACAUGAGGAUCACCCAUGUGACAGGAUAUCGACGUAGAUGGCGACGAGAAGGGUCCGAUGGGU | 7.13 nM | 10.8 nM | – | –
AAGGUACGAGGAUAUACAUAGAUACAGACACAUGUUCAAGUACAUGAGGAUCACCCAUGUAGAAGGCGUAUAUA | 38.7 nM | 160 nM | – | –
GGAGCUCACAUCUACAUGAGGAUCACCCAUGUCAAAAGACAUGAGGAUAUGCAUCCUAAUUGGAUGCAGAAGGCAUGGAGCUCC | – | – | 946 nM | 57.4 nM
GGGUACAUCGGAGGAUAUCAUGUGAAUACAUGAGGAUCACCCAUGUCGAUGGAGACAUCGGAGAUUGAGAAGGCCGAUGUACCG | – | – | 446 nM | 15.1 nM
GAAGCACAUGAGGAUCACCCAUGUAAGGAUAUACGUCUGGUCCGGCCGGACCAGUACCGUAGAAGGUACGUAAA | 19.1 nM | 23 nM | – | –
GAACCUAAGUCAGGAUAUGUCUAAGAAAACUGACAUGAGGAUCACCCAUGUGAAUGUAAAGCAUGGCAGAAGGGAUAUGGGUGG | – | – | 171 nM | 315 nM
AGUCGGAGCAGAGGAUAUAUACAUGAGGAUCACCCAUGUAAAUGAAUAAGCUGGAAACAGCAUGUAUAGAAGGCUGCUCCGACA | 45.6 nM | 125 nM | – | –
AUCCGGCGUGUAGGAUAUGGAAAAGAUAAGGAUCCAGAAGGACAUGAGGAUCACCCAUGUACAUGUAAACAGUCAUCACCGGAA | 35.3 nM | 50.9 nM | – | –
CCCACACUUGUGAGGAUAUGGAUAGCUGCUGCUGAUUAGAAGGCACAUGAGGAUCACCCAUGUCACCCUCAUGG | 278 nM | 255 nM | – | –
ACGUCGAGCCAGAAGGCAACAUGAGGAUCACCCAUGUAGUCCGGCUCGUGUUGAGGAUAUGGCACCCACGCGGAAGGCGCAGGU | 5.54 nM | 7.19 nM | – | –
GCCAGGAUGUGAGGAUAUGCUGAGGAUAACUCAGCAGAAGGCACAUGAGGAUCACCCAUGUAAACUUAUCAUAAAUACCCUGGC | 14.3 nM | 21.2 nM | – | –
AAAAAGUCAGGAUAUGUGAAAAAAAAAAAAAAAAAAAAAAAACAGAAGGGACAUGAGGAUCACCCAUGUAAAAA | 54.1 nM | 62.3 nM | – | –
GGUUUUUCUGAGGAUAUUGCAUCACCCGAUUUAUAAGAAGGCAGAACAUGAGGAUCACCCAUGUGGGUUUCUAG | 19.4 nM | 24.8 nM | – | –
GAGAAGAAGUUAGGAUAUUGGAUAGGGACGGAAUAAGAAGGAGCACAUACAUGAGGAUCACCCAUGUUAGAAGAAGAGAUCCUC | 545 nM | 253 nM | – | –
UUGGACGUCGUAGGAUAUGUAGGAUUUUCCUACAUGAGGAUCACCCAUGUUGAAAUGGAAGAAGGACAGAAGGACGAUGUCCAU | – | – | 139 nM | 16.2 nM
UCCCGUUGUCAGAAGGCUCCUCGUAACCCGAGGAGAGGAUAUGACACAUGAGGAUCACCCAUGUGCCCGGUCGUGACAAAGGUG | 11.7 nM | 158 nM | – | –
CUGAUGUUAGGAUAUCAGGCUGUGCGCGAAAACGGGCGGCAUGAGAAGGAACAUGAGGAUCACCCAUGUGACGG | 47.3 nM | 124 nM | – | –
UCAUUUAUUACAGGAUAUGUUAGUAUUCAGUUGUUUGGUUAUUACUUAUUUACAGAAGGGUAGAACAUGAGGAUCACCCAUGUA | – | – | 407 nM | 329 nM
AACAGUACAGGAUAUACAUGAGGAUCACCCAUGUGAGAAUUAAGUGGCAUACCACAAAGUAGAAGGGUACUGGA | 29.7 nM | 202 nM | – | –
GCAUCACAUGAGGAUCACCCAUGUCUUCGGAGUCGAGGAUAUGGUCACUGUAAACAGUGGCCAGAAGGCGAGAUGC | – | – | 48.1 nM | 31.6 nM
CUUCUCGUUGUGAGGAUAUCGUUUUCGUCUCGGAUCGAGAAGGCACAUGAGGAUCACCCAUGUUUGUUGUGGUU | 115 nM | 103 nM | – | –
UGUGGACAUGAGGAUCACCCAUGUGAGGAUAUGGUCUGGAUACACUUGAGCUCGGCAUCCAGAAGGCGCGUGGC | 85.9 nM | 71.4 nM | – | –
UAUAAACAUGAGGAUCACCCAUGUAAUAAUAUGGGAGGAUAUCAGAUUUAAUUUAAUUUAUGAGAAGGCCUAAUAU | – | – | 627 nM | 43.1 nM
UUUUUAUUUGCAGGAUAUUGUAUUUUAUUACUUCAAGAAGGGCAUUACAUGAGGAUCACCCAUGUCUUCCUAUGGUUAACUAGU | 12.3 nM | 12 nM | – | –
UUAUGAUAGAUAGGAUAUACUAUGGUUUAAGAAGUAGAAGGAUCAAUUGGGAAAUGUACAUGAGGAUCACCCAUGUUAUAGGUU | – | – | 37.1 nM | 33.7 nM
CCUCCACAGGAGGAUAUCAUCAAACUAUUGUGAUGAGAAGGCCUGACAUGAGGAUCACCCAUGUUAUCGUGAUG | 56 nM | 185 nM | – | –
CUUAGUUUGUAGAAGGGUGACAUGAGGAUCACCCAUGUGCGUCUCCUGAAAGACCAGGGUACGCCACAGGAUAUACAAAGUAAG | – | – | 42.7 nM | 47.7 nM
AACAGUACAGGAUAUACAUGAGGAUCACCCAUGUGACAAUUAAGUGGCGUACCACAGAGUAGAAGGGUACUGGA | 35 nM | 151 nM | – | –

Sequence | apparent Kd [1] | apparent Kd [2] | apparent Kd [3] | apparent Kd [4]
GUCAGUGUGGUAGGAUAUCGAAACGGUCAGUUACGAGAAGGGCUACAUGAGGAUCACCCAUGUAUCCAAGAUCGGCUUACAGCA | 5.87 nM | 5.92 nM | – | –
CAUAACUUUUCUCAUGUAAACAUGAGGAUCACCCAUGUAAUGAGAAGGAGGAGGAAGAGAGAAUCCUAGGAUAUCAGAAUUGUU | 6.41 nM | 6.84 nM | – | –
UUCGUGUGACAGAAGGGUCUUUCAGGCUGGGAGGCAGGAUAUGUGACAUGAGGAUCACCCAUGUUGGUAUCGUCUGUGUGUACG | 6.7 nM | 14.6 nM | – | –
CCUUUCCGAGGAUAUACAUGAGGAUCACCCAUGUGAUCCUAAGGCUGAUCAAGCCUAUGUAGAAGGCGCAAAUC | 133 nM | 182 nM | – | –
CUAAUUCAUGUAGGAUAUGCGUGGCGAAGCUAUGCAGAAGGACAUGAGGAUCACCCAUGUCUUUCCGUCUGCGUACAGACGGAA | 24.7 nM | 201 nM | – | –
AAGUAUAAGGGCAUUAAACAUGAGGAUCACCCAUGUACAAUAGAGGAUAUGCAUUUUGGUUUAGAGUAGAAGGUUAGAGAAUAU | 28 nM | 33.4 nM | – | –
CCGAGUGGCGUACAGGAUAUGUUGCAUGGAACAUGAGGAUCACCCAUGUAUUUGCUCCCGCAUACGCAGAAGGGUGCGUCCUGGG | – | – | 142 nM | 25.4 nM
GUCAGCUCGUGAGGAUAUACAACACUGCUUCGGCAGUGUAUUAAGAUCACAUGAGGAUCACCCAUGUAGAAGGCACGAGCUGAA | 13.7 nM | 245 nM | – | –
AAAGUGUGAAGCAGGGUGCUACAUGAGGAUCACCCAUGUCGGAGAAGGGCGCCGUUUCGCAUGGUGUAGGAUAUCUGGCGUGCA | 116 nM | 132 nM | – | –
CCUUUGAAGAUCCUAAAUUUCGACAUGAGGAUCACCCAUGUGCAGGAUAUCGUGCCAGUGAUGUACGAGAAGGGCAGUCUCUGC | 49 nM | 53.5 nM | – | –
GGGUACAUGGGAGGAUAUGGGACAUGAGGAUCACCCAUGUGAAAAUUAAAUAUGCCGAGAGGCAACUAGAAGGCCCAUGUACCG | – | – | 31.1 nM | 15.3 nM
AACUGACAUGAGGAUCACCCAUGUCAGGAUAUGACUUGAUAGAAAAUAAAAUAUCAUGUCAGAAGGGACAUGGA | 23.8 nM | 33.3 nM | – | –
AUACAUGAGGAUCACCCAUGUCGCAGGUUAAGGCCCAAAUCGAGAAGGGAUUCGGUCAAGCCUAAUCAGGAUAUCGGUGGAGCC | – | – | 84.3 nM | 69.6 nM
GACAUGAGGAUCACCCAUGUCCAUGCAAAAGUAGUUGAGACCAGAAGGACCGUGCGGAGUGCAGGGUAGGAUAUGGAGCCCUCA | – | – | 28.2 nM | 7.34 nM
GGCUGGCAGCUAGGAUAUGGGCGAUCACAUGAGGAUCACCCAUGUCAACAUCAAAACAAGAUUAACCAGAAGGAGCCGCGGGUU | – | – | 18.4 nM | 76.7 nM
GUCAGCUCGUGAGGAUAUACAACAAUGCUUCGGCAGUGUAUUAAGAUCACAUGAGGAUCACCCAUGUAGAAGGCACGAGCUGAU | 7.66 nM | 73.7 nM | – | –
AAAGAGCGAGGAUAUACAUGAGGAUCACCCAUGUAAAGAUGCAUGGUCUGAACGUCUGGUAGAAGGCGUAUGAA | 135 nM | 120 nM | – | –
AAUGAGACCGCAGGAUAUCCACAUGAGGAUCACCCAUGUUCUCAGGUCGGAAGCACGACCUGCGAGGAGAAGGGCGACCUCAUA | – | – | 715 nM | 36.5 nM
ACAAAGCAUGUAGGAUAUCCAUUGCGUCGCGAUGGAGAAGGACAACACACAUGAGGAUCACCCAUGUGAUCACCCAUGUCAUGU | 866 nM | 1210 nM | – | –
UUUUUGUCAGGAUAUCUAAUCUAGAUGUUCGCAUCUAGAUUAGAGAAGGGACAUGAGGAUCACCCAUGUAGUUU | 61.9 nM | 253 nM | – | –
UCGUAUACACAAGGAUAUCGAUGGCUUGUAGAUCCUACAUGAGGAUCACCCAUGUUUUUAUAUUGUGAGAAGGUGUAGUGUCUU | – | – | 1170 nM | 1910 nM
ACCUUACUGGUCAGGAUAUACAGUCUUUGGUGGGUGUAGAAGGGACAUGAGGAUCACCCAUGUAGGUUGCAGCA | 175 nM | 153 nM | – | –
CUACAUGAGGAUCACCCAUGUGCGCACUGGAUCAGUGCGCGCAGAAGGGCCAUGGAGAAAGCCAGGCAGGAUAUGCAAAGGGCU | – | – | 288 nM | 226 nM
AUGGUACAUGAGGAUCACCCAUGUUAGGAUAUCGCGUGAGGUAAAACUUACACACACACGAGAAGGGACGACAU | 65.2 nM | 46.7 nM | – | –
CAGUACUGAGGAUAUACAUGAGGAUCACCCAUGUGCUUUAGCUAGGAUACUAGCAUCAGUAGAAGGCAGUACUG | 12.8 nM | 29.4 nM | – | –
CUUCUGUGAGGAUAUUAGUAGUAAAUAAAUAAAAUUAUUACUGAGAAGGCACAUGAGGAUCACCCAUGUUCCUC | 35.1 nM | 392 nM | – | –
GCUGCAUAUGAGAAGGCGAUCAUGAAACAUGAUCGAGGAUAUCAUGUUUACAUGAGGAUCACCCAUGUAUGGGUAUAAUGCAGC | – | – | 492 nM | 14 nM
